The text below walks through data of PMC10883201 (Nature, 2023).

Values after ≈ are worked out from the molar mass of the structure shown.

For one series, the system named is Candida krusei. As to the kind of experiment: MIC assay. It counts as cell-based.
Another series concerns Aspergillus fumigatus 91. Put plainly: MIC assay. It counts as cell-based.
The test system of another series is C. albicans SN250. Put plainly: Erg extraction experiment. It counts as cell-based, Candida albicans. The settings on record: C. albicans SN250, compound at 5 μM.
Series [1] can be described thus: ITC with Erg-containing large unilamellar vesicles. It counts as binding. Conditions: ITC heat exchange.
Series [2] is described as follows: ITC with Chol-containing large unilamellar vesicles. It counts as binding. The settings on record: ITC heat exchange.
Series [3] relates to primary human renal proximal tubule epithelial cells. Put plainly: Cell viability assay. It counts as cell-based. The settings on record: up to highest concentration tested 50 μM.
A further series has as its system human red blood cells. As to the kind of experiment: Red blood cell lysis / permeabilization. It counts as cell-based. Conditions: up to highest concentration tested 500 μM.
The subject of another series is K562 cells. Put plainly: Cell viability assay. It counts as cell-based, human. The settings on record: up to highest concentration tested 50 μM. Put shortly: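 Suspension cells grown in complete IMDM with FBS and Pen-Strep at 37 °C, 5% CO2. Without trypsinization, suspension was adjusted to 12.5 × 10^5 cells ml−1 and held 3 h at 37 °C before compound. Exposure was 0.5–50 μM final in 1% DMSO, with DMSO and puromycin controls, for 24 h. Viability was by alamarBlue fluorescence after 3 h (ex 537/em 585 nm). Triplicate; average of three experiments.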

The next series has as its system HepG2 liver cells. As to the kind of experiment: Cell viability assay. It counts as cell-based, human. The settings on record: up to highest concentration tested 50 μM. Put shortly:
(§1)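 Cells grown in complete MEM with FBS, Pen-Strep and non-essential amino acids at 37 °C, 5% CO2. Trypsinized cells were adjusted to 5 × 10^5 cells ml−1, seeded at 10^4 cells per well, and held 3 h at 37 °C. Compound was then added at 0.5–50 μM final in 1% DMSO, with DMSO and puromycin controls, for 24 h. alamarBlue was read after 3 h (ex 537/em 585 nm). Triplicate; average of three experiments.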

The next series relates to H9c2 myocardial cells. Put plainly: Cell viability assay. The settings on record: up to highest concentration tested 50 μM. It counts as cell-based, rat. Put shortly: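 Rat myocardial cells maintained in complete DMEM with FBS, Pen-Strep and non-essential amino acids, 37 °C, 5% CO2. After trypsinization, cells at 5 × 10^5 cells ml−1 were seeded at […] and rested 3 h. Compound was given at 0.5–50 μM final (1% DMSO) for 24 h, with DMSO and puromycin controls. alamarBlue was added 3 h, then fluorescence read at 537/585 nm. Triplicate; mean of three experiments.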

The test system of another series is SH-SY5Y neural cells. Put plainly: Cell viability assay. Conditions: up to highest concentration tested 50 μM. It counts as cell-based, human. In a few lines: as §1
Series [4] can be described thus: Renal toxicity in mice, 24 h post single IV dose. It counts as in vivo, female CD-1 mice.
The conditions of series [5]: ITC, Erg-containing LUVs; AmB–Erg binding data reported earlier; cited from earlier work.
A short description of series [6]: Solution stability in PBS buffer. It counts as physicochemical. Conditions: PBS buffer at pH 6.

For the molecule `C[C@@H]1[C@H](O)[C@@H](C)/C=C/C=C/C=C/C=C/C=C/C=C/C=C/[C@H](O[C@@H]2O[C@H](C)[C@@H](O)[C@H](N)[C@H]2O)C[C@@H]2O[C@](O)(C[C@@H](O)C[C@@H](O)[C@H](O)CC[C@@H](O)C[C@@H](O)CC(=O)O[C@H]1C)C[C@H](O)[C@H]2C(=O)O` [C2′epiAmB], the MIC against Candida krusei is 1 µM (≈ 0.924 µg/mL); with Aspergillus fumigatus 91, greater than 32 µM. The “T50% (time required for 50% Erg extraction)” value in the series with C. albicans SN250 is recorded as 2.75 h. Moreover, the Erg binding result in series [1] is reported as “retained, albeit diminished, capacity to bind Erg”. Also, the Chol binding result in series [2] is reported as “no binding”. The toxicity result (in series [3]; with human red blood cells; in the series on K562 cells; in the series on HepG2 liver cells; in the series with H9c2 myocardial cells; in the series on SH-SY5Y neural cells) was “no toxicity” each time. Further, the kidney injury biomarkers result in [4] (24 h after single IV 45 mg/kg dose) is listed as “do not elevate kidney injury biomarkers”. In addition, the renal biomarkers entry in series [4] (doses of ≥45 mg kg^−1, single IV, 24 h, 1:2 deoxycholate formulation) is recorded as “no elevation of renal biomarkers”.
In the case of `C[C@@H]1[C@H](O)[C@@H](C)/C=C/C=C/C=C/C=C/C=C/C=C/C=C/[C@H](O[C@@H]2O[C@H](C)[C@@H](O)[C@H](N)[C@@H]2O)C[C@@H]2O[C@](O)(C[C@@H](O)C[C@@H](O)[C@H](O)CC[C@@H](O)C[C@@H](O)CC(=O)O[C@H]1C)C[C@H](O)[C@H]2C(=O)O` [AmB, amphotericin B, reference compound], the “T50% (time required for 50% Erg extraction)” value with C. albicans SN250 stood at 0.92 h. Also, the “ΔΔHErg (ΔHsterol – ΔHsterol-free)” value in series [5] is -42.4 ± 11.2 µcal.
As to `CC1C=CC=CC=CC=CC=CC=CC=CC(OC2CC(N)C(O)C(C)O2)CC2OC(O)(CC(O)CC(O)C(O)CCC(O)CC(O)CC(=O)OC(C)C(C)C1O)CC(O)C2C(=O)O` (stereo not shown) [C2′deOAmB], the solution stability result in series [6] is “unstable”.
